Measured values from ChEMBL document CHEMBL2021817, “Synthesis and anti-norovirus activity of pyranobenzopyrone compounds” (Bioorg Med Chem Lett, 2012).

Experiments:
[1] = tested on: Norovirus; test: Antiviral activity against Norovirus infected in human HG23 cells assessed as inhibition of viral replication after 24 hrs by RT-PCR analysis; assay type: functional; conditions: HG23, 24 h, read-out: ED50 (the source's name)
Method in brief: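 Norwalk virus replicon-bearing HG23 cells were used one day after seeding, at 80-90% confluence. They were exposed to a range of compound concentrations from 0 (DMSO mock) to 10 µM. NV genome levels were quantified by real-time qRT-PCR. ED50 was taken as the concentration that lowered NV genome levels by 50%.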

[2] = Cytotoxicity against human HG23 cells after 48 hrs; assay type: cell-based; conditions: read-out: TD50
Method in brief: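 HG23 cells (Norwalk virus replicon-harboring) were exposed to a concentration series from 0 (mock, DMSO) to 200 µM. Viability was read with a commercial cell cytotoxicity assay kit after 48 h of treatment, and the median toxic dose (TD50) was calculated from it.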

[3] = Therapeutic index, ratio of TD50 for human HG23 cells to ED50 for Norovirus; assay type: cell-based; conditions: read-out: Ratio TD50/ED50
Method in brief: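 TI was taken as TD50 over ED50, both measured in HG23 replicon cells. For ED50, one-day-old cells at 80-90% confluence were treated with 0 (mock, DMSO) to 10 µM, and replicon genome levels were quantified by real-time qRT-PCR at 48 h. For TD50, cells were treated with 0 to 200 µM and read with a cytotoxicity kit at 48 h.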

SMILES	EC50 [1] [µM]	CC50 at 48 h [2] [µM]	selectivity ratio [3]
Cc1cc2c(c(=O)o1)C=C1CC[C@H](C(C)CNC(=O)c3ccnc4ccccc34)C[C@@H]1O2 (stereo not given in full)	5.5	104	18.8
Cc1cc2c(c(=O)o1)C=C1CC[C@H](C(C)CNCc3ccc4ncccc4c3)C[C@@H]1O2 (stereo not given in full)	8.1	–	–
Cc1cc(CNCC(C)[C@H]2CCC3=Cc4c(cc(C)oc4=O)O[C@H]3C2)c2ccccc2n1 (mixture of isomers)	8.2	–	–
CC(=O)OCc1cc(CNCC(C)[C@H]2CCC3=Cc4c(cc(C)oc4=O)O[C@H]3C2)c2ccccc2n1 (mixture of isomers)	9.7	–	–
Cc1cc2c(c(=O)o1)C=C1CC[C@H](C(C)CNCc3cc(CO)nc4ccccc34)C[C@@H]1O2 (mixture of isomers)	9.5	–	–
Cc1cc2c(c(=O)o1)C=C1CC[C@H](C(C)CNCc3cc(C4OCOCO4)nc4ccccc34)C[C@@H]1O2 (mixture of isomers)	8.4	–	–
Cc1cc2c(c(=O)o1)C=C1CC[C@H](C(C)CNCc3cc(C)c4ccccc4n3)C[C@@H]1O2 (mixture of isomers)	5.3	> 200	> 40
Cc1ccc2nccc(CNCC(C)[C@H]3CCC4=Cc5c(cc(C)oc5=O)O[C@H]4C3)c2c1 (mixture of isomers)	3.4	61.2	18
Cc1ccc2nc(CNCC(C)[C@H]3CCC4=Cc5c(cc(C)oc5=O)O[C@H]4C3)ccc2c1 (mixture of isomers)	8.1	83.7	10.3
Cc1cc2c(c(=O)o1)C=C1CC[C@H](C(C)CNCc3ccnc4c3ccc3ccccc34)C[C@@H]1O2 (mixture of isomers)	5.3	> 200	> 40
Cc1cc2c(c(=O)o1)C=C1CC[C@H](C(C)CN)C[C@@H]1O2 (mixture of isomers)	> 10	> 200	–
Cc1cc2c(c(=O)o1)C=C1CC[C@H](C(C)CNCc3cccnc3)C[C@@H]1O2 (mixture of isomers)	4.1	> 200	> 50
Cc1cc2c(c(=O)o1)C=C1CC[C@H](C(C)CNCc3ccncc3)C[C@@H]1O2 (mixture of isomers)	9.6	–	–
Cc1cc2c(c(=O)o1)C=C1CC[C@H](C(C)CNCc3ccc4ccccc4n3)C[C@@H]1O2 (mixture of isomers)	3.4	> 200	> 58.8
Cc1cc2c(c(=O)o1)C=C1CC[C@H](C(C)CNCc3ccnc4ccccc34)C[C@@H]1O2 (mixture of isomers)	2.4	96.4	40.2
Cc1cc2c(c(=O)o1)C=C1CC[C@H](C(C)CNCc3cccc4cccnc34)C[C@@H]1O2 (mixture of isomers)	> 10	> 160	> 16
